# In the library only some 0.57% were active in any assay of this set; here they are far more common.
# sEH inhibitor: soluble epoxide hydrolase inhibitors, primary screen, biochemical, human sEH | Bifunctional epoxide hydrolase 2 (Homo sapiens), P34913 | recombinant human sEH enzymatic activity assay | inhibition, % at 2 µM | hit rate 0.34% among 91,000 | AID 707, 2007; in the data active = inhibition above about 80%
# Target sequence (P34913 whole entry, looked up): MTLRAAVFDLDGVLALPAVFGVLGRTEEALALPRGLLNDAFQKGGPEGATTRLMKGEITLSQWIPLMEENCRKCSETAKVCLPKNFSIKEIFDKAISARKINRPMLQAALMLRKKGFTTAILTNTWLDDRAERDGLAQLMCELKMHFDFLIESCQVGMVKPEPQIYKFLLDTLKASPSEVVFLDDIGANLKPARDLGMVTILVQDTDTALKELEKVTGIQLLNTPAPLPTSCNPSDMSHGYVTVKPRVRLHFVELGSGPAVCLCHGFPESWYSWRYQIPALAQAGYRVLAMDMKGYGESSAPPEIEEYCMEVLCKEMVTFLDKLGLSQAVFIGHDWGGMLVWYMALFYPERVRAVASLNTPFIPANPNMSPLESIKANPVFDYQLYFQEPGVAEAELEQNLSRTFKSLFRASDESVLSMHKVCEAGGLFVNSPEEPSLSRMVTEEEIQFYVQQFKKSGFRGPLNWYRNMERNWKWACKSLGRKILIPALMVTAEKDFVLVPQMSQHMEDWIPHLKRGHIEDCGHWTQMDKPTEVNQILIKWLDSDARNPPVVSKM
# BAP1 inh: inhibitors of BAP1 deubiquitinase, primary screen, biochemical, Ub-AMC fluorescence, kinetic | Ubiquitin carboxyl-terminal hydrolase BAP1 (Homo sapiens), Q92560 | recombinant BAP1, Ub-AMC hydrolysis fluorescence kinetic; stronger effect = lower value | calls only at 20 µM | hit rate 0.48% among 72,000;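 active = activity remaining at or below 50% of control, provided the compound also passes the data quality filters; inactive = the rest, including low values that fail the filters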;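 also: 100% = DMSO wells rate and 0% = substrate alone blank rate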
# sEH activator: soluble epoxide hydrolase activators, primary screen, biochemical, human sEH; Bifunctional epoxide hydrolase 2 (Homo sapiens), P34913; purified human sEH enzymatic activity, activator screen; activation, % at 2 µM; hit rate 0.04% among 91,000; AID 717, 2007; in the data active = activation above about 37%
# AP complement: alternative complement pathway inhibitors, primary screen, biochemical, ELISA, human serum, orthogonally pooled compounds; LPS-coated ELISA, C3 deposition; tested in compound mixtures; inhibition, % at 5 µM; hit rate 0.08% among 62,000; AID 1235, 2008;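 active = inhibition above 30% in each of the two pooled mixtures holding the compound, so the lower value exceeds 30%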;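 also: 0% = serum in Mg-EGTA without compound and 100% = EDTA serum blank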
#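 Test system: human serum complement alternative pathway, C3 deposition onto LPS / Medium: Mg2+-EGTA GVB++ buffer containing human serum at 1:15 dilution / Probe or stimulus: Plate-bound LPS / Times: 1 h at 37 °C / Signal: ELISA with HRP anti-human C3 antibody, TMB substrate, absorbance 450 nm / Measure: percent inhibition / Repeats: two pool placements per compound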
# BAP1 inh confirm: BAP1 deubiquitinase inhibitors, hit retest, confirmation, orthogonal assay, biochemical, Ub-ethyl ester substrate, HPLC readout. shares compounds with BAP1 inh. % of control activity, % at 20 µM. hit rate 8% among 310. purified BAP1, Ub-ethyl ester hydrolysis; stronger effect = lower value;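 active = percent of control activity at or below 60%; inconclusive = HPLC trace unusable from injection failure or solvent front hiding peaks; inactive = the rest, plus ubiquitin peak ratio over a set limit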
# Numbers without * were called inactive; i = inactive; ? = inconclusive; nt = no result shown; + = active, no number.
SMILES,sEH inhibitor,BAP1 inh,sEH activator,AP complement,BAP1 inh confirm
Cn1c(-c2c(N)n(C3CCCC3)c3nc4ccccc4nc23)nc2ccccc21,-3,+,4,-8,160
Cc1cc(C(=O)NCc2cc(C(=O)O)oc2C)c(C)o1,0,+,0,16,111
Oc1ccc(Br)cc1/C=N/n1cnc2ccccc21,-7,+,5,19,130
CCOC(=O)c1ccc(NC(=O)CSc2nc(C)cc(=O)[nH]2)cc1,-19,+,18,-3,?
COc1cccc(NC(=O)c2ccccc2-c2nc(-c3ccc(Cl)cc3)no2)c1,5,+,-8,-1,?
CC1=CCC2CC1NC(=O)CCOCCC(=O)NC2(C)C (stereo not given),nt,i,nt,nt,nt
CCSc1sccc1C1C(C#N)=C(N)N(c2cccnc2)C2=C1C(=O)CCC2 (stereo not given),-8,+,8,-1,114
Cc1ccc(C)c(N2CCN(C(=O)CCCn3c(=S)[nH]c4cc5c(cc4c3=O)OCO5)CC2)c1,18,+,-16,11,63
NC(=O)c1cc(-c2cccnc2)no1,nt,i,nt,nt,nt
O=C(CCS(=O)(=O)c1ccccc1)Nc1nc2c(s1)COc1ccccc1-2,-6,+,5,24,106
Cc1c(N2C(=O)c3ccc4c5c(ccc(c35)C2=O)CC4)c(=O)n(-c2ccccc2)n1C,0,+,2,8,65
CCCCc1ccc(Nc2nc(CCC)cc(=O)[nH]2)cc1,7,+,-5,-4,88
O=C(NCC1CCCO1)c1c(O)c2ccccc2[nH]c1=O (stereo not given),12,+,-14,-1,106
Oc1ccc(Br)cc1/C=N/N1CCN(Cc2ccccc2)CC1,-8,nt,6,nt,nt
O=C1C(C=Nc2ccccc2O)=C(O)c2ccccc21,-2,i,1,10,nt
Cc1ccccc1N(CCN1C(=O)c2cccc3c(N4CCCCC4)ccc(c23)C1=O)C(=O)c1ccc(S(=O)(=O)N(C)C)cc1,nt,i,nt,nt,nt
CC1(C)CC(=C2C3C=CC2C2C(=C4CC(C)(C)NC(C)(C)C4)C=CC32)CC(C)(C)N1 (stereo not given),nt,i,nt,nt,nt
N#Cc1c(NC(=O)CSc2nnnn2C2CCCCC2)sc2c1CCCC2,12,+,-14,-11,62
O=C(Nc1nc2ccc(Cl)cc2s1)c1ccc(Br)o1,-10,+,8,10,81
c1ccc2c(-c3nc(C4CCCCC4)no3)cc(-c3ccncc3)nc2c1,5,+,-2,6,90
Cn1c(C(=O)N2CCCc3ccccc32)cc2c(=O)n3ccccc3nc21,-14,+,14,2,110
O=C(O)c1cccc(NS(=O)(=O)c2cccc(S(=O)(=O)c3ccc(Cl)cc3)c2)c1,nt,i,nt,nt,nt
CC1CCN(S(=O)(=O)c2ccc(NC(=O)Cn3nnc(-c4ccccc4F)n3)cc2)CC1,36,+,-37,-9,135
CCOC(=O)c1c(NC(=O)c2ccc(S(=O)(=O)N3CCc4ccccc4C3)cc2)sc2c1CCCCC2,nt,i,nt,nt,nt
Cc1cccc(N2C(=O)C(Cl)=C(NC3CCCCC3)C2=O)c1C,nt,i,nt,nt,nt
SMILES,sEH inhibitor,BAP1 inh,sEH activator,AP complement,BAP1 inh confirm
COc1ccc(-c2nn(C)c(=O)c3ccccc23)cc1NC(=O)Cn1nc(C)c2ccccc2c1=O,-1,+,0,-12,113
CC(Cc1cccs1)NC(=O)Nc1ccccc1 (stereo not given),58,i,-58,21,nt
Cc1ccc(O)c(N=CC2=C(O)c3ccccc3C2=O)c1,-7,+,8,11,117
O=C(Nc1ccccc1)N1CCCC(c2nc(-c3cccs3)no2)C1 (stereo not given),nt,i,nt,-2,nt
CCOC(=O)N1CCN(S(=O)(=O)c2ccc(C(=O)Nc3sc4c(c3C#N)CCC4)cc2)CC1,10,+,-11,10,97
O=C(Nc1ccc2c(c1)CCC2)c1cc(S(=O)(=O)N2CCCCC2)ccc1Cl,nt,i,nt,nt,nt
Brc1ccccc1OCCOCCOc1cccc2cccnc12,-11,nt,8,nt,nt
CCN(C(=O)CN1C(=O)c2ccccc2C1=O)c1ccccc1C,nt,i,nt,nt,nt
O=C(C1CCN(c2nnc(-n3cccc3)s2)CC1)N1CCN(c2cccc(C(F)(F)F)c2)CC1,11,+,-12,1,101
CCCn1c(SCC(=O)Nc2sc(C)c(C)c2C(=O)OCC)nc2c1c(=O)n(C)c(=O)n2C,0,+,0,17,99
COc1ccc(C(=O)Nc2ccc(-c3nc4ncccc4o3)cc2)cc1OC,nt,i,nt,nt,nt
COC(=O)C1=C(C)NC(=O)NC1c1cc(Cl)ccc1OC (stereo not given),4,+,-4,-18,103
O=C(Nc1nnc(-c2ccco2)s1)C1CC1,-8,i,6,2,nt
CC1=C(/C=C/C(C)=C/C=C/C(C)=C\C(=O)O)C(C)(C)CCC1,nt,i,nt,nt,nt
CCOC(=O)CSc1nc2cc(OC)ccc2cc1C#N,nt,+,nt,-15,118
O=C(Nc1nc2c(Cl)cccc2s1)c1ccc(Br)o1,-2,i,0,-4,nt
O=C(O)c1oc2ccc(Br)cc2c1-n1cccc1,-7,+,8,23,88
CCCC(c1nnnn1CC(=O)OCC)N(Cc1cc2c(C)cc(C)cc2[nH]c1=O)C1CCCC1 (stereo not given),-14,+,15,14,98
Cc1ccc2c(c1)c1c(n2CC(O)Cn2nc(C)c(Br)c2C)C(=O)CCC1 (stereo not given),-17,+,14,17,91
O=c1[nH]c2ccc(Cl)cc2c(-c2ccccc2)c1N1CCN(c2ccccn2)CC1,nt,+,nt,5,109
COc1cc(C2C(C#N)=C(N)N(c3cccnc3)C3=C2C(=O)CCC3)ccc1O (stereo not given),8,nt,-10,nt,nt
COc1ccc2c(C=Nc3c(C)n(C)n(-c4ccccc4)c3=O)c(O)n(Cc3ccco3)c(=O)c2c1,-4,+,4,7,101
Cn1cc(/C=N/n2cnc3scc(-c4ccccc4)c3c2=O)c2ccccc21,5,+,-6,8,91
Cc1ccc(Cn2nnc3c(=O)[nH]c(C4CCN(S(=O)(=O)c5cc(C)ccc5C)CC4)nc32)cc1,-3,+,5,5,131
COCCCNC(=O)c1ccc2c(=O)n(Cc3ccc4c(c3)OCO4)c(=S)[nH]c2c1,57,nt,-56,nt,nt
CCOC(=O)CSc1nc2cc(C)ccc2cc1C#N,0,i,2,-9,nt
COc1cccc(Cn2c(C3CC3)nc3ccc(NC(=O)c4ccco4)cc3c2=O)c1,-4,+,8,2,103
CCOc1ccc(-c2nc(-c3ccccc3C)no2)cc1,-7,+,4,10,102
Cc1scc(C(=O)N/N=C/c2ccc(OC(C)C)cc2)c1C,70,nt,-69,nt,nt
COc1cc(C(=S)N2CCOCC2)ccc1OC(=O)c1ccc([N+](=O)[O-])cc1,nt,i,nt,nt,nt
